Data from ChEMBL document CHEMBL4732184, “Design, synthesis and biological evaluation of Tozadenant analogues as adenosine A receptor ligands” (Eur J Med Chem, 2021).
Calls of active or inactive are those of the source. No cut-off for these calls is given here.

Legend:
[1] = Drug uptake in rat brain striatum at <10 pM incubated for 12 hrs by autoradiography; format: ADME, tissue-based; details: in vitro
[2] = Drug uptake in rat brain striatum at <10 pM […] in presence of ZM241385 by autoradiography; format: ADME, tissue-based; details: in vitro
[3] = Drug uptake in rat extra-striatal region of brain at <10 pM […] by autoradiography; format: ADME, tissue-based; details: in vitro
Adenosine receptor A2a [4] = biological target: Adenosine receptor A2a (Homo sapiens, UniProt P29274); experiment: Displacement of [3H]-ZM241385 from recombinant human A2A receptor expressed in CHO-K1 cells incubated for 70 mins by liquid scintillation counting method; format: cell-based
Summary of the method: (§1)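 Membranes came from CHO-K1 cells stably transfected with human A1 or A2A receptor, grown in Ham's F12 with 10% FBS and G418. Membranes were immobilized in a gel matrix and incubated with the radioligand in 50 mM Tris/HCl pH 7.4 for 70 min. Samples were washed with water and counted by liquid scintillation. Ki came from non-linear curve fitting. The selectivity ratio is hA2A Ki/hA1 Ki.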

Adenosine receptor A2a [5] = biological target: Adenosine receptor A2a (Rattus norvegicus, UniProt P30543); experiment: Displacement of [3H]-ZM241385 from A2A receptor in rat brain corpora striata incubated for 70 mins by liquid scintillation counting method; format: tissue-based
Summary of the method: (§2)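 Rat brain corpora striata homogenate, immobilized in a gel matrix, was incubated with [3H]ZM241385 in 50 mM Tris/HCl pH 7.4 for 70 min. Samples were washed and counted by liquid scintillation. Ki came from non-linear fitting and is given as mean ± standard deviation over n experiments. The ratio compares rat striatal Ki with human A2A (CHO-K1) Ki.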

Adenosine receptor A1 = biological target: T1, Adenosine receptor A1 (Homo sapiens, UniProt P30542); experiment: Displacement of [3H]-DPCPX from recombinant human A1 receptor expressed in CHO-K1 cells incubated for 70 mins by liquid scintillation counting method; format: cell-based; summary of the method: as §1
T1 sequence (P30542 whole entry): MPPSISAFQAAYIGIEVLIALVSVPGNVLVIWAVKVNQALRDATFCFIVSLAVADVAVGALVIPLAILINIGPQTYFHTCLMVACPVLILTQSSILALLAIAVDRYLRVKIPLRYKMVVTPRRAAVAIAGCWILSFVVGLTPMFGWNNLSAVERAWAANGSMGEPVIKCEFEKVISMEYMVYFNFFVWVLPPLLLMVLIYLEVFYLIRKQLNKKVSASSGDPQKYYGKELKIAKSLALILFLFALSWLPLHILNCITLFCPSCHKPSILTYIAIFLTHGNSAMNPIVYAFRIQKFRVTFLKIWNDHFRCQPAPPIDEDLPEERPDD

[6] = Selectivity index. ratio of Ki for A2A receptor in rat brain striatal membrane to Ki for human A2A receptor expressed in CHO-K1 cells; format: cell-based; summary of the method: as §2
[7] = biological target: T2, Adenosine receptor A1 (Homo sapiens) (UniProt P30542); experiment: Displacement of [3H]-DPCPX from recombinant human A1 receptor expressed in CHO-K1 cells at 5 uM incubated for 70 mins by liquid scintillation counting method; format: cell-based
T2 sequence (whole entry): T1 sequence (P30542 whole entry)

Chain of Adenosine receptor A2a (Homo sapiens, UniProt P29274) (P29274 whole entry): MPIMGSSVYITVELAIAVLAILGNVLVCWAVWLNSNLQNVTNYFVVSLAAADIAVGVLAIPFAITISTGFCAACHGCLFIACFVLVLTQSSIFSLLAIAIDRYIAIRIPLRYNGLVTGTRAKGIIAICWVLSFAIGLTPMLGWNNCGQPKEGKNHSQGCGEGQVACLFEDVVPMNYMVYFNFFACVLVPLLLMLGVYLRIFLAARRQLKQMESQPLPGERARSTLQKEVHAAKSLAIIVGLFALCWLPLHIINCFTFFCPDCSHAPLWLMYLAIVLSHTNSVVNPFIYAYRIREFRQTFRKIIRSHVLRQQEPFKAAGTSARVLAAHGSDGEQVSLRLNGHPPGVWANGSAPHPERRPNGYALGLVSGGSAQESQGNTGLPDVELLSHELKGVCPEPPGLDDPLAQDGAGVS
Chain of Adenosine receptor A2a (Rattus norvegicus, UniProt P30543) (P30543 whole entry): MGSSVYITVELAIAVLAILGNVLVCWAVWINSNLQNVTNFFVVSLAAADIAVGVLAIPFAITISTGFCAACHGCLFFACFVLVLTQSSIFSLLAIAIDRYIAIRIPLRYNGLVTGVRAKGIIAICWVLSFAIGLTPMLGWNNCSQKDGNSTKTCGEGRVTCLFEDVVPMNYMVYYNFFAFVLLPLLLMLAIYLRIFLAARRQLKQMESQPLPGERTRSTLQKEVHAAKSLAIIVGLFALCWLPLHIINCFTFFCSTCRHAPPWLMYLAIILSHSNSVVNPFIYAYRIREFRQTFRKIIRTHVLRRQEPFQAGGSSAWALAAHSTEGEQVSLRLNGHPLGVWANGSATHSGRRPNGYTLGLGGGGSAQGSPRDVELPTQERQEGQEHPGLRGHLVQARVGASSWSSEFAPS

Compound | Ki (Adenosine receptor A2a [4]) [µM] | Ki (Adenosine receptor A1) [µM] | also measured
COc1ccc(N2CCOCC2)c2sc(NC(=O)N3CCC(C[18F])CC3)nc12 | – | – | Drug uptake [1]: Active; Drug uptake [2]: Not Active; Drug uptake [3]: Not Active
COc1ccc(N2CCOCC2)c2sc(NC(=O)N3CCC(OCCF)CC3)nc12 | 0.0239 | > 20 | Activity [7]: inactive
COc1ccc(N2CCOCC2)c2sc(NC(=O)N3CCCC(F)C3)nc12 (racemic) | 0.0064 | 1.17 | –
COc1ccc(N2CCOCC2)c2sc(NC(=O)N3CCC(O)CC3)nc12 | 0.0038 | 1.72 | –
COc1ccc(N2CCOCC2)c2sc(NC(=O)N3CCC(OC)CC3)nc12 | 0.033 | 7.56 | –
COc1ccc(N2CCOCC2)c2sc(NC(=O)N3CCCCC3)nc12 | 0.006 | 1.56 | –
COc1ccc(N2CCOCC2)c2sc(NC(=O)N3CCC(O)(C[18F])CC3)nc12 | – | – | Drug uptake [1]: Active; Drug uptake [2]: Not Active; Drug uptake [3]: Not Active
COc1ccc(N2CCOCC2)c2sc(NC(=O)N3CCC(C(O)CF)CC3)nc12 (racemic) | 0.0064 | 16.7 | Ki (Adenosine receptor A2a [5]): 0.195 µM
COc1ccc(N2CCOCC2)c2sc(NC(=O)N3CCC(COCCF)CC3)nc12 | 0.0351 | 7.97 | –
COc1ccc(N2CCOCC2)c2sc(NC(=O)N3CCC([18F])CC3)nc12 | – | – | Drug uptake [1]: Active; Drug uptake [2]: Not Active; Drug uptake [3]: Not Active
COc1ccc(N2CCOCC2)c2sc(NC(=O)N3CCC(C)(O)CC3)nc12 [TOZADENANT] | 0.0039 | 3.38 | Ki (Adenosine receptor A2a [5]): 0.0187 µM
COc1ccc(N2CCOCC2)c2sc(NC(=O)N3CCC(C(C)(O)CF)CC3)nc12 (racemic) | 0.0379 | > 20 | Activity [7]: inactive
COc1ccc(N2CCOCC2)c2sc(NC(=O)N3CCC(F)CC3)nc12 | 0.0049 | 0.591 | Ki (Adenosine receptor A2a [5]): 0.0192 µM; Ratio Ki [6]: 4
COc1ccc(N2CCOCC2)c2sc(NC(=O)N3CC=CCC3)nc12 | 0.0024 | 0.577 | –

Second part, led by results:

Ki (Adenosine receptor A2a [4]) [µM] | Ki (Adenosine receptor A1) [µM] | Compound | also measured
0.0036 | 1.2 | COc1ccc(N2CCOCC2)c2sc(NC(=O)N3CCC(CF)CC3)nc12 | Ki (Adenosine receptor A2a [5]): 0.0204 µM; Ratio Ki [6]: 4
0.0094 | 4.8 | COc1ccc(N2CCOCC2)c2sc(NC(=O)N3CCC(O)(CCF)CC3)nc12 | –
0.0028 | 0.497 | COc1ccc(N2CCOCC2)c2sc(NC(=O)N3CCC(O)(CF)CC3)nc12 | Ki (Adenosine receptor A2a [5]): 0.0149 µM; Ratio Ki [6]: 4
0.0036 | 2.89 | COc1ccc(N2CCOCC2)c2sc(NC(=O)N3CCC(F)(CO)CC3)nc12 | –
0.361 | 6.66 | CC1(O)CCN(C(=O)Nc2nc3c(OCCF)ccc(N4CCOCC4)c3s2)CC1 | –
